# “And” between values parts separate entries of the source, which are not always exact repeats. Equal values may be shown once.
# System: U2OS
# Test: Multiplex assay against U2OS
# Assay type: toxicity, cell-based
# Settings: human
# Method in brief: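 Values for tubulin, mitochondrial-mass and membrane-permeability phenotypes are per cents of cells with healthy nuclei. These cells were identified by CellPathfinder machine-learning gating of live cells that had been stained at seeding with Hoechst33342, BioTracker Green Microtubule Cytoskeleton Dye, MitoTracker Red and Annexin V Alexa Fluor 680 and imaged on a CQ1 microscope at 37°C and 5% CO2 after compound addition. The gating first set Hoechst high-intensity objects apart from normal cells, then split normal cells into healthy, pyknosed or fragmented nuclei, and pyknosed cells into mitotic or apoptotic.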
# [1] = 12 h, 1 µM, compound concentration 1 uM
# [2] = 12 h, 10 µM, compound concentration 10 uM
# [3] = 24 h, 1 µM, compound concentration 1 uM
# [4] = 24 h, 10 µM, compound concentration 10 uM
# [5] = 48 h, 1 µM, compound concentration 1 uM
# [6] = 48 h, 10 µM, compound concentration 10 uM
smiles,measurement,setting,value
N#Cc1ccnc(Nc2cc(C3CCN(C4COC4)CC3)cc(N3CCC(F)(F)C3)n2)c1,Population Apoptotic (%),[1],40.82% and 36.11%
same,Population Fragmented Nuclei (%),[1],3.13% and 0.79%
same,Population Healthy Nuclei (%),[1],84.07% and 70.87%
same,Population Hoechst High Intensity Objects (%),[1],0%
same,Population Membrane Permeable-Phenotype (%),[1],3.11% and 2.22%
same,Population Mitochondria Different-Phenotype (%),[1],0.62% and 8.89%
same,Population Mitotic Cells (%),[1],59.18% and 63.89%
same,Population Normal (%),[1],100%
same,Population Pyknosed Nuclei (%),[1],12.79% and 28.35%
same,Population Tubulin-Different-Phenotype (%),[1],4.35% and 2.22%
same,Population Apoptotic (%),[2],46.67% and 38.95%
same,Population Fragmented Nuclei (%),[2],9.07% and 13.15%
same,Population Healthy Nuclei (%),[2],64.38% and 42.25%
same,Population Hoechst High Intensity Objects (%),[2],0%
same,Population Membrane Permeable-Phenotype (%),[2],7.56% and 17.78%
same,Population Mitotic Cells (%),[2],53.33% and 61.05%
same,Population Normal (%),[2],100%
same,Population Pyknosed Nuclei (%),[2],26.55% and 44.6%
same,Population Tubulin-Different-Phenotype (%),[2],73.88% and 62.22%
same,Total Cell Count,[2],452 and 213
same,Population Apoptotic (%),[3],47.06% and 53.12%
same,Population Fragmented Nuclei (%),[3],3.81% and 2.05%
same,Population Healthy Nuclei (%),[3],82.57% and 76.03%
same,Population Hoechst High Intensity Objects (%),[3],0%
same,Population Membrane Permeable-Phenotype (%),[3],2.18% and 6.31%
same,Population Mitochondria Different-Phenotype (%),[3],0.49% and 8.11%
same,Population Mitotic Cells (%),[3],52.94% and 46.88%
same,Population Normal (%),[3],100%
same,Population Pyknosed Nuclei (%),[3],13.63% and 21.92%
same,Population Tubulin-Different-Phenotype (%),[3],2.67% and 3.6%
same,Population Apoptotic (%),[4],51.37% and 67.97%
same,Population Fragmented Nuclei (%),[4],11.21% and 9%
same,Population Healthy Nuclei (%),[4],50.11% and 30.33%
same,Population Hoechst High Intensity Objects (%),[4],0% and 0.47%
same,Population Membrane Permeable-Phenotype (%),[4],6.75% and 10.94%
same,Population Mitochondria Different-Phenotype (%),[4],21.94% and 51.56%
same,Population Mitotic Cells (%),[4],48.63% and 32.03%
same,Population Normal (%),[4],100% and 99.53%
same,Population Pyknosed Nuclei (%),[4],38.69% and 60.66%
same,Population Tubulin-Different-Phenotype (%),[4],58.65% and 40.62%
same,Total Cell Count,[4],473 and 212
same,Population Apoptotic (%),[5],55.7% and 66.67%
same,Population Fragmented Nuclei (%),[5],3.56% and 4.98%
same,Population Healthy Nuclei (%),[5],85.19% and 78.61%
same,Population Hoechst High Intensity Objects (%),[5],0.14% and 0%
same,Population Membrane Permeable-Phenotype (%),[5],1.84% and 5.06%
same,Population Mitochondria Different-Phenotype (%),[5],0.67% and 6.33%
same,Population Mitotic Cells (%),[5],44.3% and 33.33%
same,Population Normal (%),[5],99.86% and 100%
same,Population Pyknosed Nuclei (%),[5],11.25% and 16.42%
same,Population Tubulin-Different-Phenotype (%),[5],3.01% and 2.53%
same,Population Apoptotic (%),[6],68.72% and 75.36%
same,Population Fragmented Nuclei (%),[6],9.35% and 11.35%
same,Population Healthy Nuclei (%),[6],37.83% and 28.38%
same,Population Hoechst High Intensity Objects (%),[6],0.22% and 0%
same,Population Mitochondria Different-Phenotype (%),[6],37.93% and 24.62%
same,Population Mitotic Cells (%),[6],31.28% and 24.64%
same,Population Normal (%),[6],99.78% and 100%
same,Population Pyknosed Nuclei (%),[6],52.83% and 60.26%
same,Population Tubulin-Different-Phenotype (%),[6],56.9% and 30.77%
same,Total Cell Count,[6],461 and 229
CCOC(=O)c1cnn(-c2ccc(NC(=O)C(Cl)=C(Cl)Cl)cc2)c1C(F)(F)F,Population Apoptotic (%),[1],35.29% and 57.89%
same,Population Fragmented Nuclei (%),[1],2.52% and 2.35%
same,Population Healthy Nuclei (%),[1],88.92% and 86.47%
same,Population Hoechst High Intensity Objects (%),[1],0%
same,Population Membrane Permeable-Phenotype (%),[1],0.57% and 2.72%
same,Population Mitochondria Different-Phenotype (%),[1],0.85% and 4.76%
same,Population Mitotic Cells (%),[1],64.71% and 42.11%
same,Population Normal (%),[1],100%
same,Population Pyknosed Nuclei (%),[1],8.56% and 11.18%
same,Population Tubulin-Different-Phenotype (%),[1],0.57% and 0%
same,Total Cell Count,[1],397 and 170
same,Population Apoptotic (%),[2],21.96% and 33.6%
same,Population Fragmented Nuclei (%),[2],2.71% and 4.35%
same,Population Healthy Nuclei (%),[2],8.13% and 5.07%
same,Population Hoechst High Intensity Objects (%),[2],0%
same,Population Membrane Permeable-Phenotype (%),[2],11.11% and 28.57%
same,Population Mitotic Cells (%),[2],78.04% and 66.4%
same,Population Normal (%),[2],100%
same,Population Pyknosed Nuclei (%),[2],89.16% and 90.58%
same,Population Tubulin-Different-Phenotype (%),[2],25.93% and 14.29%
same,Total Cell Count,[2],332 and 138
same,Population Apoptotic (%),[3],36.07% and 39.02%
same,Population Fragmented Nuclei (%),[3],1.33% and 1.84%
same,Population Healthy Nuclei (%),[3],87.12% and 79.26%
same,Population Hoechst High Intensity Objects (%),[3],0%
same,Population Membrane Permeable-Phenotype (%),[3],0.43% and 0.58%
same,Population Mitochondria Different-Phenotype (%),[3],0.43% and 4.07%
same,Population Mitotic Cells (%),[3],63.93% and 60.98%
same,Population Normal (%),[3],100%
same,Population Pyknosed Nuclei (%),[3],11.55% and 18.89%
same,Population Tubulin-Different-Phenotype (%),[3],0.22% and 0%
same,Total Cell Count,[3],528 and 217
same,Population Apoptotic (%),[4],65.22% and 84.92%
same,Population Fragmented Nuclei (%),[4],3.27% and 2.76%
same,Population Healthy Nuclei (%),[4],7.74% and 10.34%
same,Population Hoechst High Intensity Objects (%),[4],0%
same,Population Membrane Permeable-Phenotype (%),[4],30.77% and 46.67%
same,Population Mitochondria Different-Phenotype (%),[4],0% and 13.33%
same,Population Mitotic Cells (%),[4],34.78% and 15.08%
same,Population Normal (%),[4],100%
same,Population Pyknosed Nuclei (%),[4],88.99% and 86.9%
same,Population Tubulin-Different-Phenotype (%),[4],57.69% and 60%
same,Total Cell Count,[4],336 and 145
same,Population Apoptotic (%),[5],48.86% and 64.44%
same,Population Fragmented Nuclei (%),[5],5.03% and 2.12%
same,Population Healthy Nuclei (%),[5],85.95% and 84.24%
same,Population Hoechst High Intensity Objects (%),[5],0%
same,Population Membrane Permeable-Phenotype (%),[5],1.31% and 2.52%
same,Population Mitochondria Different-Phenotype (%),[5],0.12% and 2.16%
same,Population Mitotic Cells (%),[5],51.14% and 35.56%
same,Population Normal (%),[5],100%
same,Population Pyknosed Nuclei (%),[5],9.03% and 13.64%
same,Population Tubulin-Different-Phenotype (%),[5],1.07% and 1.44%
same,Total Cell Count,[5],975 and 330
same,Population Apoptotic (%),[6],86.63% and 98.18%
same,Population Fragmented Nuclei (%),[6],2.51% and 10.64%
same,Population Healthy Nuclei (%),[6],38.87% and 50.35%
same,Population Hoechst High Intensity Objects (%),[6],0%
same,Population Membrane Permeable-Phenotype (%),[6],8.06% and 23.94%
same,Population Mitochondria Different-Phenotype (%),[6],11.29% and 15.49%
same,Population Normal (%),[6],100%
same,Population Pyknosed Nuclei (%),[6],58.62% and 39.01%
same,Population Tubulin-Different-Phenotype (%),[6],66.94% and 47.89%
same,Total Cell Count,[6],319 and 141

# Source: ChEMBL document CHEMBL5724801, “EUbOPEN Chemogenomics Library - Multiplex” (2024)
